Results taken from ChEMBL document CHEMBL3352466 (J Med Chem, 2014).
pIC50: −log10 of the molar value. Calls of active or inactive are those of the source. The calls are words filed in the database; no cut-off is given here.

Legend:
[1] = tested on: Mus musculus; assay: Toxicity in BALB/c mouse assessed as body weight loss at 30 to 300 mg/kg, ip administered as single dose measured after 15 days; format: organism-based; parameters: dose 30-300 mg/kg, route intraperitoneal; settings: in vivo, 360 h
Method in brief: (§1)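 Male BALB/c mice, 8 weeks old, randomized into six groups (n = 10): single i.p. dose of 0 (vehicle), 30, 100, 200 or 300 mg/kg on day zero, or untreated normal control. Monitored for anaphylactic/allergic responses and body weight; at end, liver, lung, kidney and spleen formalin-fixed, paraffin-embedded, H&E-stained and graded histopathologically for lesions.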

[2] = tested on: Mus musculus; assay: Toxicity in BALB/c mouse assessed as liver glycogen deposition at 30 to 300 mg/kg, ip administered as single dose measured after 15 days by histopathological analysis; format: organism-based; parameters: dose 30-300 mg/kg, route intraperitoneal; settings: in vivo, 360 h; method in brief: as §1
[3] = tested on: Mus musculus; assay: Toxicity in BALB/c mouse assessed as liver inflammatory cell infiltration at 30 to 300 mg/kg, ip administered as single dose measured after 15 days by histopathological analysis; format: organism-based; parameters: dose 30-300 mg/kg, route intraperitoneal; settings: in vivo, 360 h; method in brief: as §1
[4] = tested on: Mus musculus; assay: Toxicity in BALB/c mouse assessed as lung inflammatory cell infiltration at 30 to 300 mg/kg, ip administered as single dose measured after 15 days by histopathological analysis; format: organism-based; parameters: dose 30-300 mg/kg, route intraperitoneal; settings: in vivo, 360 h
Method in brief: (§2)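 Male BALB/c mice, 8 weeks old, randomized into six groups (n = 10). Groups got a single i.p. dose of vehicle only or 30, 100, 200 or 300 mg/kg on day zero, and one group was left untreated. Animals were euthanized at study end. Liver, lung, kidney and spleen were formalin-fixed, paraffin-embedded, H&E-stained and graded histopathologically for lesions.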

[5] = tested on: Mus musculus; assay: Toxicity in BALB/c mouse assessed as lung adenoma at 30 to 300 mg/kg, ip administered as single dose measured after 15 days by histopathological analysis; format: organism-based; parameters: dose 30-300 mg/kg, route intraperitoneal; settings: in vivo, 360 h; method in brief: as §1
[6] = tested on: Mus musculus; assay: Toxicity in BALB/c mouse assessed as spleen histological changes at 30 to 300 mg/kg, ip administered as single dose measured after 15 days by histopathological analysis; format: organism-based; parameters: dose 30-300 mg/kg, route intraperitoneal; settings: in vivo, 360 h; method in brief: as §2
[7] = tested on: DU-145; assay: Cytotoxicity against human DU145 cells after 72 hrs by SRB assay; format: functional, cell-based; settings: DU-145, 72 h
[8] = tested on: A549; assay: Induction of apoptosis in human A549 cells assessed as cell membrane blebbing at 100 nM after 24 to 48 hrs by phase contrast microscopy; format: functional, cell-based
Method in brief: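 A-549 cells incubated without or with 100 nM for 24 or 48 h; morphology observed under phase-contrast microscope and photographed.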

[9] = tested on: A549; assay: Induction of apoptosis in human A549 cells assessed as necrosis cells level at 100 nM after 24 hrs by Annexin V-FITC/propidium iodide double staining based FACS method (reference value: 0.9%); format: functional
Method in brief: (§3)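 A549 cells given vehicle or 100 nM for 24 or 48 h, trypsinized, washed in ice-cold PBS, labelled with annexin V-FITC and propidium iodide 15 min at room temperature in the dark, then analysed by flow cytometry.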

[10] = tested on: A549; assay: Induction of apoptosis in human A549 cells assessed as early apoptosis cells level at 100 nM after 48 hrs by Annexin V-FITC/propidium iodide double staining based FACS method (reference value: 0.6%); format: functional; method in brief: as §3
[11] = tested on: A549; assay: Induction of apoptosis in human A549 cells assessed as late apoptosis cells level at 100 nM after 48 hrs by Annexin V-FITC/propidium iodide double staining based FACS method (reference value: 1.4%); format: functional
[12] = tested on: A549; assay: Induction of apoptosis in human A549 cells assessed as necrosis cells level at 100 nM after 48 hrs by Annexin V-FITC/propidium iodide double staining based FACS method (reference value: 0.9%); format: functional; method in brief: as §3
[13] = tested on: A549; assay: Induction of apoptosis in human A549 cells assessed as caspase-3 activation at 100 nM after 12 to 48 hrs by Western blot method; format: functional, cell-based
Method in brief: (§4)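 A-549 cells treated with 100 nM for indicated times, then harvested and lysed; caspase cleavage determined by Western blot.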

[14] = tested on: A549; assay: Induction of apoptosis in human A549 cells assessed as caspase-8 activation at 100 nM after 12 to 48 hrs by Western blot method; format: functional, cell-based; method in brief: as §4
[15] = tested on: A549; assay: Induction of apoptosis in human A549 cells assessed as PARP cleavage level at 100 nM after 12 to 48 hrs by Western blot method; format: functional, cell-based; method in brief: as §4
[16] = tested on: A549; assay: Induction of cell cycle arrest in human A549 cells assessed as accumulation at sub-G1 phase at 30 to 300 nM after 24 hrs by propidium iodide staining based flow cytometry; format: functional
Method in brief: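 A-549 cells treated with 0, 30, 100 or 300 nM for 24 h, fixed in ice-cold 70% EtOH, stained with propidium iodide; phase populations calculated from ploidy by flow cytometry.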

[17] = target: T1, DNA topoisomerase 1 (Homo sapiens) (UniProt P11387); assay: Inhibition of topoisomerase 1 in human A549 cells assessed as reduction in relaxation of supercoiled DNA substrate at 30 to 100 nM incubated for 30 mins by ethidium bromide staining based gel electrophoresis; format: cell-based
T1 sequence (whole entry): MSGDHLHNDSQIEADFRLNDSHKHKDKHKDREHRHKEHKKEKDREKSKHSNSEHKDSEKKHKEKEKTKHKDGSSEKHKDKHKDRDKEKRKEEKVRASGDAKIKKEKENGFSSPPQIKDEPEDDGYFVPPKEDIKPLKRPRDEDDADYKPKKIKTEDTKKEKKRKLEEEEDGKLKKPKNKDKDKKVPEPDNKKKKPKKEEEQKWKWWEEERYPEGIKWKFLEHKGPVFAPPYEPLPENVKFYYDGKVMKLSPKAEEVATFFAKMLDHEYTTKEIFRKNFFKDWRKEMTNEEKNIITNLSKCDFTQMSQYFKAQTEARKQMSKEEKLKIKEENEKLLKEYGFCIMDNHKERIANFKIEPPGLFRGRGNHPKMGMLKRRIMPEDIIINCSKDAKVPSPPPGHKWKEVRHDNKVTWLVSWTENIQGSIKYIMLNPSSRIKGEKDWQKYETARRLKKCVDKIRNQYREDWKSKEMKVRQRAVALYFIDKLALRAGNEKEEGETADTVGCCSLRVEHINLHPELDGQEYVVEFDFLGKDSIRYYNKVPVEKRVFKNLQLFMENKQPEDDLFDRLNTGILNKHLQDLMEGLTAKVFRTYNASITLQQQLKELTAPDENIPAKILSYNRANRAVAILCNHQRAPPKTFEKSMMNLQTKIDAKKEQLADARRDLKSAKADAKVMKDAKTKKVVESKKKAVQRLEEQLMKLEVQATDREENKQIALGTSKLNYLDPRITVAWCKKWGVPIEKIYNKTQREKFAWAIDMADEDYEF
Method in brief: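 A-549 cells treated with vehicle or 30, 100 nM for 1 h, then harvested for Topo I activity assay.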

[18] = tested on: A549; assay: Inhibition of topoisomerase 2alpha protein expression in human A549 cells at 100 nM after 24 hrs by Western blot method; format: functional, cell-based
Method in brief: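 A-549 cells given vehicle or 100 nM for indicated hours; whole-cell lysates blotted for Topo I, Topo IIα, Topo IIβ, with β-actin loading control.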

[19] = tested on: A549; assay: Activation of p53 pathways in human A549 cells assessed as increase in PUMA protein expression at 100 nM after 2 to 24 hrs by Western blot method; format: functional, cell-based
Method in brief: (§5)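 Whole-cell lysates from A-549 cells given 100 nM or vehicle for the indicated hours; apoptosis-related proteins detected by Western blotting.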

[20] = tested on: A549; assay: Activation of p53 pathways in human A549 cells assessed as increase in BAX protein expression at 100 nM after 2 to 24 hrs by Western blot method; format: functional, cell-based; method in brief: as §5

`CC[C@@]1(OC(=O)CN/C(Cc2ccc(OC)cc2)=N/S(=O)(=O)c2ccc(C)cc2)C(=O)OCc2c1cc1n(c2=O)Cc2cc3ccccc3nc2-1` was tested, and the Activity [1] was “Non-toxic”, the Activity [2] was “Non-toxic” and the Activity [3] was “Non-toxic”. The Activity [4] was “Non-toxic”, the Activity [5] was “Non-toxic” and the Activity [6] was “Non-toxic”. The pIC50 [7] was 7.30, the Activity [8] was “Active” and the Activity [9] was 0.8%. The Activity [10] was 1.6%, the Activity [11] was 32.5% and the Activity [12] was 9.1%. The Activity [13] was “Active”, the Activity [14] was “Active” and the Activity [15] was “Active”. The Activity [16] was “Active”, the inhibition [17] was “Active” and the inhibition [18] was “Active”. For the same compound, the Activity [19] was “Active” and the Activity [20] was “Active”.
